Common to all, as to type: functional
For assay [1], the system named is P388. The assay can be described thus: Antitumor activity against mouse P388 cells allografted in mouse assessed as increase in mouse survival time at 0.5 mg/kg, iv for 4 to 9 days relative to control. The gist of the method:
(§1)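 Run under NCI protocols 3LE21 (L1210) and 3PS31 (P388) in mice, six mice per test group. Drug was injected daily for 9 days, with 20–30 uninjected control animals. Mean or median survival time of the treated group was divided by that of controls and multiplied by 100, then reported as percentage increase in life span.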

The subject of assay [2] is L1210. The assay can be described thus: Antitumor activity against mouse L1210 cells allografted in mouse assessed as increase in mouse survival time at 12.8 mg/kg, iv for 4 to 9 days relative to control. The procedure, abridged: as §1
The subject of assay [3] is B16. The assay can be described thus: Antitumor activity against mouse B16 cells allografted in mouse assessed as increase in mouse survival time at 4.9 mg/kg, iv for 4 to 9 days relative to control. The procedure, abridged:
(§2)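 Run under NCI protocols 3B131 (B-16 melanocytic melanoma) and 3LL32 (Lewis lung carcinoma) in mice, ten mice per test group. Drug was injected every 4 days, with 20–30 uninjected control animals. Mean or median survival of treated mice over that of controls ×100 was reported as percentage increase in life span.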

Assay [4] concerns B16. Description: Antitumor activity against mouse B16 cells allografted in mouse assessed as increase in mouse survival time at 14.8 mg/kg, iv for 4 to 9 days relative to control. The procedure, abridged:
as §2

Assay [5] concerns P388. The assay can be described thus: Antitumor activity against mouse P388 cells allografted in mouse assessed as increase in mouse survival time at 12.8 mg/kg, iv for 4 to 9 days relative to control. The procedure, abridged: as §1
A short description of assay [6]: Cytotoxicity against human 9KB cells.
The subject of assay [7] is Lewis lung carcinoma cell line. The assay can be described thus: Antitumor activity against mouse LLC cells allografted in mouse assessed as increase in mouse survival time at 15.7 mg/kg, iv for 4 to 9 days relative to control. The procedure, abridged:
as §2

Assay [8] has as its system P388. Description: Antitumor activity against mouse P388 cells allografted in mouse assessed as increase in mouse survival time at 4.3 mg/kg, iv for 4 to 9 days relative to control. The procedure, abridged:
as §1

In assay [9] the test system is B16. The assay can be described thus: Antitumor activity against mouse B16 cells allografted in mouse assessed as increase in mouse survival time at 43.5 mg/kg, iv for 4 to 9 days relative to control. The procedure, abridged:
as §2

Assay [10] deals with L1210. Description: Antitumor activity against mouse L1210 cells allografted in mouse assessed as increase in mouse survival time at 4.3 mg/kg, iv for 4 to 9 days relative to control. The procedure, abridged: as §1
Assay [11] concerns L1210. The assay can be described thus: Antitumor activity against mouse L1210 cells allografted in mouse assessed as increase in mouse survival time at 1.4 mg/kg, iv for 4 to 9 days relative to control. The procedure, abridged:
as §1

The subject of assay [12] is P388. The assay can be described thus: Antitumor activity against mouse P388 cells allografted in mouse assessed as increase in mouse survival time at 1.4 mg/kg, iv for 4 to 9 days relative to control. The procedure, abridged: as §1
Assay [13] deals with P388. The assay can be described thus: Cytotoxicity against mouse P388 cells relative to camptothecin.
In assay [14] the test system is P388. Description: Cytotoxicity against mouse P388 cells. The conditions noted are these: Mus musculus, P388; read-out: ED50 (the source's name).
Assay [15] deals with Lewis lung carcinoma cell line. The assay can be described thus: Antitumor activity against mouse LLC cells allografted in mouse assessed as increase in mouse survival time at 48 mg/kg, iv for 4 to 9 days relative to control. The procedure, abridged: as §2
The subject of assay [16] is Lewis lung carcinoma cell line. Description: Antitumor activity against mouse LLC cells allografted in mouse assessed as increase in mouse survival time at 4 mg/kg, iv for 4 to 9 days relative to control. The procedure, abridged:
as §2

Assay [17] concerns L1210. The assay can be described thus: Antitumor activity against mouse L1210 cells allografted in mouse assessed as increase in mouse survival time at 0.5 mg/kg, iv for 4 to 9 days relative to control. The gist of the method:
as §1

A short description of assay [18]: Cytotoxicity against human 9KB cells relative to camptothecin.

One may read the T/C as the ratio of treated to control.

On to `CC[C@@](O)(C(=O)NC(C)C)c1cc2n(c(=O)c1COC(C)=O)Cc1cc3ccccc3nc1-2`, for which the T/C in assay [1] is reported as 126%; in assay [2] it was 105%; in assay [3], 100%; in assay [4] it was 105%; in [5] it was 97%; in [7], 166%. The T/C in assay [8] worked out at 173%; in [9], 114%; in assay [10], 147%; in [11], 116%; in assay [12] it was 126%; in assay [15] it was 156%. In addition, the T/C in [16] amounted to 147%; in assay [17] it was 110%. The ED50 in assay [6] is 7.8 ×10⁻⁴ umol/ml. Besides, the Activity amounted to 0.08% in assay [13] and 2.8% in assay [18]. Also, the EC50 in [14] stood at 7.4 µM.
